In ChEMBL document CHEMBL1152931, “Glycogen phosphorylase inhibitory effects of 2-oxo-1,2-dihydropyridin-3-yl amide derivatives” (Bioorg Med Chem, 2009):
pIC50: −log10 of the molar value.

What was measured:
[1] = target: T1, Glycogen phosphorylase, muscle form (Oryctolagus cuniculus) (UniProt P00489); test: Inhibition of rabbit muscle glycogen phosphorylase at 222 uM
T1 sequence (whole entry): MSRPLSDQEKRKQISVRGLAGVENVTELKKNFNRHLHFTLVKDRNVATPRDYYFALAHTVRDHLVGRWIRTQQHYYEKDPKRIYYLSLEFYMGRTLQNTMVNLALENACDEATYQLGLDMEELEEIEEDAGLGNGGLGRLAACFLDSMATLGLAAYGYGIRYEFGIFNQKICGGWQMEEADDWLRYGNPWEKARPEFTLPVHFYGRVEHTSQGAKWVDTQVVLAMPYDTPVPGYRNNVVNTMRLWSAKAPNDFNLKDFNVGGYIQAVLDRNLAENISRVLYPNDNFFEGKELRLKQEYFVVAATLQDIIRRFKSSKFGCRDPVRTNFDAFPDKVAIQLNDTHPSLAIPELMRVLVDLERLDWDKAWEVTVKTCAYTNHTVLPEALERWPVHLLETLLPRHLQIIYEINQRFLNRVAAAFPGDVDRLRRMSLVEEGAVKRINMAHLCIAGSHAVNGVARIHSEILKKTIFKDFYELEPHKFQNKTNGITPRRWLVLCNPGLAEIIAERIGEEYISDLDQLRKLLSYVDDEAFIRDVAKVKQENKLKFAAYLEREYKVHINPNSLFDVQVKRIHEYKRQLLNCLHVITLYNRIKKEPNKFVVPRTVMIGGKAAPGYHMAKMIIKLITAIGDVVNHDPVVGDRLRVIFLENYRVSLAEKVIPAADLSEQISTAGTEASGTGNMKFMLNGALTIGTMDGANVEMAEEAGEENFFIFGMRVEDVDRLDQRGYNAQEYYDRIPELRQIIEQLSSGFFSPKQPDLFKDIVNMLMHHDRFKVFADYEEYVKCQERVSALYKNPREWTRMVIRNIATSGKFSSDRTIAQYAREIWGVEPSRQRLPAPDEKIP
Method in brief: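 Rabbit muscle glycogen phosphorylase a at 0.475 µg/mL, assayed in the glycogen-synthesis direction. Run 30 min at 22 °C. Compounds added in 14% DMSO. Released phosphate read at 620 nm by malachite green/ammonium molybdate in 1 M HCl. Duplicates on two occasions, averaged.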

[2] = target: T2, Glycogen phosphorylase, muscle form (Oryctolagus cuniculus, UniProt P00489); test: Inhibition of rabbit muscle glycogen phosphorylase
T2 sequence (P00489 whole entry): T1 sequence (whole entry)

[3] = target: T1, Glycogen phosphorylase, muscle form (Oryctolagus cuniculus); details: 111 uM

| SMILES | inhibition [1] [%] | pIC50 [2] | inhibition [3] [%] |
| --- | --- | --- | --- |
| O=C(Cn1cccc(NCc2ccccc2)c1=O)N[C@H](CO)Cc1ccccc1 | 94 | – | – |
| CC(=O)Nc1cccn(CC(=O)NC2CCCCC2)c1=O | < 20 | – | – |
| CC(=O)Nc1cccn(CC(=O)NCc2ccccc2)c1=O | < 20 | – | – |
| O=C(Cn1cccc(NCc2ccccc2)c1=O)N1CCCC1 | < 20 | – | – |
| O=C(Nc1cccn(CC(=O)N2CCCCC2)c1=O)c1ccccc1 | < 20 | – | – |
| O=C(Cn1cccc(NC(=O)c2ccccc2)c1=O)NCCO | < 20 | – | – |
| O=C(Cn1cccc(NC(=O)c2ccccc2)c1=O)NN1CCOCC1 | < 20 | – | – |
| O=C(Cn1cccc(NC(=O)c2ccccc2)c1=O)NCc1ccc(Cl)c(Cl)c1 | 45 | 3.79 | – |
| O=C(Cn1cccc(NCc2ccccc2)c1=O)NCc1ccccc1 | – | 4.47 | 96 |
| CCNC(=O)Cn1cccc(NC(=O)c2ccccc2)c1=O | < 20 | – | – |
| O=C(Cn1cccc(NCc2ccccc2)c1=O)NCc1ccccn1 | < 20 | – | – |
| O=C(Cn1cccc(NC(=O)c2ccccc2)c1=O)NC1CCN(Cc2ccccc2)CC1 | < 20 | – | – |
| CCCNc1cccn(CC(=O)OCC)c1=O | < 20 | – | – |
| CC(=O)Nc1cccn(CC(=O)NCCO)c1=O | < 20 | – | – |
| CCCNC(=O)Cn1cccc(NCCC)c1=O | < 20 | – | – |
| CCCNC(=O)Cn1cccc(NC(C)=O)c1=O | < 20 | – | – |
| CC(=O)Nc1cccn(CC(=O)NCc2ccc(Cl)c(Cl)c2)c1=O | 45 | 3.43 | – |
| O=C(Cn1cccc(NC(=O)c2ccccc2)c1=O)NCCCN1CCOCC1 | < 20 | – | – |
| O=C(Cn1cccc(NCc2ccccc2)c1=O)NC1CCN(Cc2ccccc2)CC1 | 45 | 3.09 | – |
| O=C(Cn1cccc(NCc2ccccc2)c1=O)N[C@H](CO)c1ccccc1 | 40 | 3.92 | – |

The next lines start with the values.

| inhibition [1] [%] | pIC50 [2] | inhibition [3] [%] | SMILES |
| --- | --- | --- | --- |
| 38 | 3.51 | – | COc1ccccc1CNC(=O)Cn1cccc(NCc2ccccc2)c1=O |
| < 20 | – | – | CCCNc1cccn(CC(=O)N2CCCC2)c1=O |
| < 20 | – | – | O=C(Cn1cccc(NC(=O)c2ccccc2)c1=O)NCCN1CCCCC1 |
| < 20 | – | – | CCOC(=O)Cn1cccc(NC(C)=O)c1=O |
| < 20 | – | – | CCOC(=O)Cn1cccc(NCc2ccccc2)c1=O |
| < 20 | – | – | CC(C)NC(=O)Cn1cccc(NC(=O)c2ccccc2)c1=O |
| < 20 | – | – | O=C(Cn1cccc(NC(=O)c2ccccc2)c1=O)N[C@H](CO)c1ccccc1 |
| < 20 | – | – | O=C(Cn1cccc(NC(=O)c2ccccc2)c1=O)NCc1ccccc1 |
| < 20 | – | – | O=C(Cn1cccc(NC(=O)c2ccccc2)c1=O)N[C@H](CO)Cc1ccccc1 |
| < 20 | – | – | CCCNC(=O)Cn1cccc(NC(=O)c2ccccc2)c1=O |
| 40 | 2.75 | – | CCCNc1cccn(CC(=O)NCc2ccc(Cl)c(Cl)c2)c1=O |
| < 20 | – | – | CCCCNC(=O)Cn1cccc(NC(=O)c2ccccc2)c1=O |
| < 20 | – | – | CC(C)CNC(=O)Cn1cccc(NC(=O)c2ccccc2)c1=O |
| < 20 | – | – | COCCCNC(=O)Cn1cccc(NC(=O)c2ccccc2)c1=O |
| < 20 | – | – | CC(=O)Nc1cccn(CC(=O)NC(C)C)c1=O |
| < 20 | – | – | CC(C)NC(=O)Cn1cccc(NCc2ccccc2)c1=O |
| < 20 | – | – | NS(=O)(=O)c1ccc(CCNC(=O)Cn2cccc(NC(=O)c3ccccc3)c2=O)cc1 |
| 80 | 3.46 | – | CCCNc1cccn(CC(=O)NCc2ccccc2)c1=O |
| < 20 | – | – | O=C(Nc1cccn(CC(=O)N2CCOCC2)c1=O)c1ccccc1 |
| < 20 | – | – | O=C(Cn1cccc(NC(=O)c2ccccc2)c1=O)NCc1ccccn1 |
| < 20 | – | – | CCCNC(=O)Cn1cccc(NCc2ccccc2)c1=O |
| < 20 | – | – | CC(C)(CO)NC(=O)Cn1cccc(NC(=O)c2ccccc2)c1=O |
| 94 | 5.20 | – | O=C(Cn1cccc(NCc2ccccc2)c1=O)NCc1ccc(Cl)c(Cl)c1 |
| < 20 | – | – | CC(=O)Nc1cccn(CC(=O)N2CCCC2)c1=O |
| < 20 | – | – | CCOC(=O)Cn1cccc(NC(=O)c2ccccc2)c1=O |
| < 20 | – | – | O=C(Cn1cccc(NC(=O)c2ccccc2)c1=O)N[C@@H](CO)Cc1ccccc1 |
| < 20 | – | – | NCCNC(=O)Cn1cccc(NC(=O)c2ccccc2)c1=O |
| < 20 | – | – | O=C(Nc1cccn(CC(=O)N2CCCC2)c1=O)c1ccccc1 |
